Reference: ChEMBL document CHEMBL1138367, “Synthesis and in vivo evaluation of non-hepatotoxic acetaminophen analogs” (Bioorg Med Chem, 2007)
Activity calls are given as the source filed them.

What was measured:
Mus musculus [1] = experiment: Analgesic activity in CD1 mouse assessed as acetic acid-induced writhing at 1 mmol/kg, po after 1 hr; format: functional
How it was run: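 Mice fasted overnight, dosed orally by esophageal cannula under brief halothane, 1 mmol/kg; 1 h reading, n = 9–16 per group. Writhing induced by ip 0.4% acetic acid, 10 mL/kg, given 25 min after drug; writhes counted for 10 min starting 5 min after injection. Expressed as % analgesia ± SEM.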

Mus musculus [2] = experiment: Hepatotoxicity in mouse assessed as plasma GPT levels at 3.7 mmol/kg, po after 24 hrs; format: toxicity, organism-based; settings: in vivo
How it was run: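 C57BL/6 mice given a single 3.7 mmol/kg oral dose; plasma GPT measured spectrophotometrically 24 h later and reported as SF units/mL ± SD.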

[3] = Drug level in CD1 mouse urine assessed as glucuronate level; format: ADME, tissue-based; settings: in vivo
[4] = Drug level in CD1 mouse urine assessed as 2-{[(4-Hydroxyphenylcarbamoyl)methyl]sulphamoyl}benzoic acid level at 3 mmol/kg, po; format: ADME, tissue-based; settings: in vivo
How it was run: (§1)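 Two-month-old CD-1 mice, fasted overnight, given a single oral 3 mmol/kg dose in Tween 20 under light halothane. Housed two per metabolic cage, with food from 6 h; urine collected on ice over 24 h. After centrifugation and filtration, analysed by HPLC–MS on a C18 column with an ammonium acetate/acetonitrile gradient; UV detection at 280, 254 and 210 nm.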

Mus musculus [5] = experiment: Hepatotoxicity in CD1 mouse assessed as plasma GOT levels at 6 mmol/kg; format: toxicity, organism-based; settings: in vivo
How it was run: (§2)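 CD-1 mice, fasted overnight, dosed orally with 6 mmol/kg by esophageal cannula under brief halothane anesthesia, or vehicle. Blood collected after decapitation at 24 h into heparinized syringes. Plasma spun 3000 rpm for 10 min at 4 C. GPT and GOT activity measured with a spectrophotometric kit. n = 8–12.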

HepG2 [6] = experiment: Activation of CAR in HEPG2 cells at 100 uM by Western blot; format: functional, cell-based; settings: Homo sapiens
How it was run: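 HEPG-2 cells in EMEM/NEAA/10% FBS, 37 °C, 5% CO2; at 80% confluence held 6–8 h in EMEM with 0.5% FBS, then treated at 100 µM for the times indicated. CAR detected by Western blot on cell extracts (15–20 µg protein, 8–16% gel) with human CAR-specific antibody and ECL, then quantified by densitometry.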

HepG2 [7] = experiment: Hepatotoxicity against HEPG2 cells after 6 to 8 hrs by tryptan blue exclusion test; format: functional, cell-based; settings: Homo sapiens
How it was run: (§3)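 HEPG-2 cells at 80% confluence were serum-starved 6–8 h (EMEM, 0.5% FBS), then exposed to the compound for 6–8 h at 37 °C. Cell toxicity was assessed by Trypan blue exclusion.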

Mus musculus [8] = species on record: Mus musculus; experiment: Analgesic activity in CD1 mouse by formalin-induced pain model after 30 mins; format: functional; settings: for ED50: CD1, 0.5 h
How it was run: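 Oral dosing (fasted, halothane, esophageal cannula) 30 min before sc injection of 30 µL 5% buffered formalin into one hind plantar paw. Paw-licking time recorded in 5-min blocks over 90 min; mice habituated to the test box 90 min the day before. Three-way ANOVA (drug × dose × time) with Tukey; ED50 by nonlinear regression.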

Mus musculus [9] = experiment: Analgesic activity in CD1 mouse upto 3010 umol/kg by hot plate assay; format: functional, organism-based
How it was run: (§4)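 Oral doses given to overnight-fasted mice. Latency to lick the hind paw was recorded on a 54 ± 1 °C hot plate, with a 30 s cut-off assigned to non-responders. Testing was done blind.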

Mus musculus [10] = experiment: Hepatotoxicity in CD1 mouse assessed as renal glutathione levels at 6 mmol/kg; format: toxicity, organism-based; settings: in vivo
How it was run: (§5)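 Male CD-1 mice (20–30 g), fasted overnight, received 6 mmol/kg orally by esophageal cannula under brief halothane anesthesia, or vehicle. At 3 h the livers were saline-perfused. Liver was homogenized 5% w/v and kidney 10% w/v in 5% MPA, then centrifuged 3000g for 10 min at 4 C. Supernatant glutathione read colorimetrically. n = 8–12.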

[11] = Drug level in CD1 mouse urine assessed as unmetabolized fractions at 3 mmol/kg, po; format: ADME, tissue-based; settings: read-out: Activity; how it was run: as §1
Mus musculus [12] = species on record: Mus musculus; experiment: Analgesic activity in CD1 mouse by acetic acid-induced writhing test after 30 to 40 mins; format: functional
How it was run: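 Overnight-fasted mice given several oral doses by esophageal cannulation under brief halothane. Acetic acid 0.4% (10 mL/kg ip) injected 25 min post-dose; writhes counted over 10 min from 5 min after injection, i.e. 30–40 min after dosing. Percent analgesia vs vehicle; two-way ANOVA with Tukey; ED50 by nonlinear regression.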

Mus musculus [13] = experiment: Antiinflammatory activity in CD1 mouse by carrageenan-induced paw edema method; format: functional, organism-based
How it was run: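 Male CD-1 mice dosed orally; 30 min later, under halothane, 50 µL 1% lambda-carrageenan in saline was injected into one hind plantar paw. Paw volume was measured by paw volume meter before and 4 h after injection, expressed as % of vehicle controls ± SEM; n = 4–5 per dose. Indomethacin 30 mg/kg po served as positive control.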

Mus musculus [14] = experiment: Analgesic activity in CD1 mouse upto 3010 umol/kg by tail flick test; format: functional, organism-based
How it was run: (§6)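 Oral doses given to fasted mice. A focused light beam was aimed at the tail, with intensity set for baseline latencies of 3–4 s; withdrawal latency was recorded by photoelectric cell. Testing was done blind.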

Mus musculus [15] = experiment: (§7) Toxicity in CD1 mouse assessed as mortality at 6 mmol/kg; format: organism-based; settings: mouse, in vivo
How it was run: (§8)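 CD-1 mice, fasted overnight, given a single oral dose of 6 mmol/kg by esophageal cannula under brief halothane anesthesia. Deaths recorded 24 h after dosing, expressed as a fraction of the group (n = 10).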

Mus musculus [16] = experiment: Hepatotoxicity in CD1 mouse assessed as plasma GPT levels at 6 mmol/kg; format: toxicity, organism-based; settings: in vivo; how it was run: as §2
HepG2 [17] = experiment: Upregulation of Fas-ligand in HEPG2 cells by Western blot; format: functional, cell-based; settings: Homo sapiens
How it was run: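 HEPG-2 cells at 80% confluence, serum-starved 6–8 h (EMEM, 0.5% FBS), then treated with 100 µM for the times indicated at 37 °C. Fas-ligand measured by Western blot on extracts normalised for protein (15–20 µg loaded), Fas-L-specific antibody, ECL detection, densitometric quantitation.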

Mus musculus [18] = experiment: Hepatotoxicity in CD1 mouse assessed as hepatic glutathione levels at 6 mmol/kg; format: toxicity, organism-based; settings: in vivo; how it was run: as §5
HepG2 [19] = experiment: Induction of apoptosis in HEPG2 cells by Hoechst staining; format: functional, cell-based; settings: Homo sapiens
How it was run: (§9)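 Serum-starved HEPG-2 cells were treated 6–8 h at 37 °C (100 µM). After washing with PBS, cells were stained with Hoechst (2 µM final) for 45 min at 37 °C. Apoptotic cells were detected by confocal fluorescence microscopy.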

[20] = Drug level in CD1 mouse urine assessed as glucuronate level at 3 mmol/kg, po; format: ADME, tissue-based; settings: in vivo; how it was run: as §1
Mus musculus [21] = experiment: Hepatotoxicity in CD1 mouse assessed as increased plasma GPT levels at 6 mmol/kg; format: toxicity, organism-based; settings: in vivo
How it was run: (§10)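 Male CD-1 mice (20–30 g), fasted overnight, received 6 mmol/kg orally by esophageal cannula. At 24 h, blood was collected by decapitation into heparinized syringes and plasma obtained by centrifugation at 4 °C. GPT and GOT were determined with a spectrophotometric kit; n = 8–12. Mortality was recorded at 24 h.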

[22] = Hepatotoxicity in C57BL/6 mouse; format: toxicity, organism-based; settings: in vivo
Mus musculus [23] = experiment: Hepatotoxicity in CD1 mouse assessed as reduction in renal glutathione levels at 6 mmol/kg; format: toxicity, organism-based; settings: in vivo
How it was run: (§11)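 Male CD-1 mice (20–30 g), fasted, given 6 mmol/kg orally; killed 3 h later and livers perfused with heparinized saline. Liver homogenized to 5% w/v and kidney to 10% w/v in 5% MPA, then centrifuged 3000g for 10 min at 4 °C. Glutathione in supernatant measured by colorimetric kit; n = 8–12.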

HepG2 [24] = experiment: Induction of apoptosis in HEPG2 cells at 100 uM after 6 to 8 hrs by Hoechst staining; format: functional, cell-based; settings: Homo sapiens; how it was run: as §9
HepG2 [25] = experiment: Hepatotoxicity against HEPG2 cells at 200 uM after 6 to 8 hrs by tryptan blue exclusion test; format: functional, cell-based; settings: Homo sapiens; how it was run: as §3
Mus musculus [26] = experiment: Analgesic activity in CD1 mouse upto 6620 umol/kg by hot plate assay; format: functional, organism-based; how it was run: as §4
HepG2 [27] = experiment: Hepatotoxicity against HEPG2 cells at 100 uM after 6 to 8 hrs by tryptan blue exclusion test; format: functional, cell-based; settings: Homo sapiens; how it was run: as §3
[28] = as §7; format: organism-based; settings: CD1, mouse, in vivo, 6 mmol/kg; read-out: Activity; how it was run: as §8
Mus musculus [29] = experiment: Analgesic activity in CD1 mouse upto 6620 umol/kg by tail flick test; format: functional, organism-based; how it was run: as §6
Mus musculus [30] = experiment: Hepatotoxicity in CD1 mouse assessed as reduction in hepatic glutathione levels at 6 mmol/kg; format: toxicity, organism-based; settings: in vivo; how it was run: as §11
Mus musculus [31] = experiment: Hepatotoxicity in CD1 mouse assessed as increased plasma GOT levels at 6 mmol/kg; format: toxicity, organism-based; settings: in vivo; how it was run: as §10

## O=C(CCCN1C(=O)c2ccccc2S1(=O)=O)Nc1ccc(O)cc1
Mus musculus [1]
  Activity: 28.9%
Mus musculus [2]
  Activity: 82.62 U/ml

## O=C(CNS(=O)(=O)c1ccccc1C(=O)O)Nc1ccc(O[C@@H]2O[C@H](C(=O)O)[C@@H](O)[C@H](O)[C@H]2O)cc1
[3]
  Activity: 23.7%

## O=C(CNS(=O)(=O)c1ccccc1C(=O)O)Nc1ccc(O)cc1
[4]
  Activity: 38.6%

## O=C(CN1C(=O)c2ccccc2S1(=O)=O)Nc1ccc(O)cc1
Mus musculus [5]
  Activity: Not Active
HepG2 [6]
  Activity: inactive
HepG2 [7]
  Activity: inactive
Mus musculus [1]
  Activity: 62.42%
Mus musculus [8]
  Activity: Dose-dependent effect
  ED50: 260 µmol/kg
Mus musculus [2]
  Activity: 30.5 U/ml
Mus musculus [9]
  Activity: inactive
Mus musculus [10]
  Activity: Not Active
[11]
  dose excreted: 0.9%
Mus musculus [12]
  Activity: Dose-dependent effect
  ED50: 640 µmol/kg
Mus musculus [13]
  Activity: inactive
Mus musculus [14]
  Activity: inactive
Mus musculus [15]
  Activity: Not Active
Mus musculus [16]
  Activity: Not Active
HepG2 [17]
  Activity: inactive
Mus musculus [18]
  Activity: Not Active
HepG2 [19]
  Activity: inactive

## O=C(CN1C(=O)c2ccccc2S1(=O)=O)Nc1ccc(O[C@@H]2O[C@H](C(=O)O)[C@@H](O)[C@H](O)[C@H]2O)cc1
[20]
  Activity: 32%

## O=C(CCCCN1C(=O)c2ccccc2S1(=O)=O)Nc1ccc(O)cc1
Mus musculus [1]
  Activity: 32.56%
Mus musculus [2]
  Activity: 44.16 U/ml

## CC(=O)Nc1ccc(O)cc1 [ACETAMINOPHEN]
Mus musculus [21]
  Activity: Active
[22]
  LD50: 3700 µmol/kg
Mus musculus [23]
  Activity: Active
HepG2 [6]
  Activity: Active
HepG2 [24]
  Activity: Active
Mus musculus [1]
  Activity: 61.32%
HepG2 [25]
  Activity: Active
Mus musculus [8]
  Activity: Dose-dependent effect
  ED50: 1900 µmol/kg
Mus musculus [26]
  Activity: inactive
Mus musculus [2]
  Activity: 299.01 U/ml
HepG2 [27]
  Activity: Active
Mus musculus [12]
  Activity: Dose-dependent effect
  ED50: 1290 µmol/kg
Mus musculus [13]
  Activity: inactive
[28]
  mortality: 40%
Mus musculus [29]
  Activity: inactive
HepG2 [17]
  Activity: Active
Mus musculus [30]
  Activity: Active
Mus musculus [31]
  Activity: Active

## O=C(CCCCCN1C(=O)c2ccccc2S1(=O)=O)Nc1ccc(O)cc1
Mus musculus [1]
  Activity: 53.72%
Mus musculus [2]
  Activity: 29.52 U/ml

## O=C(CCN1C(=O)c2ccccc2S1(=O)=O)Nc1ccc(O)cc1
Mus musculus [1]
  Activity: 43.8%
Mus musculus [2]
  Activity: 28.85 U/ml
